Measurements from the RNAGym collection of RNA variant scans (doi:10.1126/science.aae0568).
This sample holds only a part of the variants without activity.

B1: tRNA (parent)
chain: GUUCCGUUGGCGUAAUGGUAACGCGUCUCCCUCCUAAGGAGAAGACUGCGGGUUCGAGUCCCGUACGGAACG

Variants of: B1
Experiment: yeast fitness relative to wild type (ratio to wild type); higher = fitter; tRNA-Arg(CCU), competitive growth, 37 C, YPD
Method in brief: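 Variants of the tRNA-Arg(CCU) gene, chemically synthesised with a 3% per-site mutation rate at 69 sites, were placed at the native genomic locus in Saccharomyces cerevisiae. The pooled strains were competed in YPD at 37°C for 24 hours in six parallel replicates. Gene amplicons from the start population and from each end population were read by 100-nucleotide paired-end sequencing. Darwinian fitness relative to wild type came from changes in genotype frequencies; genotypes needed ≥ 100 starting reads, and estimates < 0.5 were set to 0.5.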
GUUCCGUUGGCGUAAUGGUAACGCGUCUUCCUCCUAAGGAGAAGACUGCGGGUUCGAAUCCCGUACGGUACG [C29U G58A A69U] showed a yeast fitness of 0.754.
Variant GUUCCGUUGGCGUAAUGGUAACGCGUCUCACUCCUAAGGAGAAGACUGCGGGUUCGAGUCCCGUUCGGCACG [C30A A65U A69C] has a yeast fitness of 0.692.
In the case of GUUCCGUUGGCGUAAUGGUAACGCGUCUUCCUCCUAAGGAGAAGACUGCGGCUUCGAGUCCCGUACGGAACG [C29U G52C], the yeast fitness is reported as 0.579.
Variant GUUCCGUUGGCGUAAUGGUAACGCGUCUCACUCCUAAGGUGAAGACUGCGGGUUCGAUUCCCGUACGGAACG [C30A A40U G58U] has a yeast fitness of no more than 0.5.
GUUCCGUUGGCGUAAUGGUAACGCGUCUUCCUCCUAAGGAGAAGACUGCGGGUUCGAGUCCCAUACGGAUCG [C29U G63A A70U] showed a yeast fitness of 0.6.
Work on GUUCCGUUGGCGUAAUGGUAACGCGUCUCAGUCCUAAGCAGAAGACUGCGGGUUCGAGUCCCGUACGGAACG [C30A C31G G39C] yielded a yeast fitness of 0.535.
GUUCCGUUGGCGUAAUGGUAACGCGUCUCACUCCUAAGGAGAAGACUGCGGGUUCGAGUCCCGUACGGGACG [C30A A69G] gave a yeast fitness of 0.915.
Variant GUUCCGUUGGCGUAAUGGUAACGCGUCUCACUCCUAAGGAGAAGACUGCGGGUUCGAGUCCCGUACGGCACG [C30A A69C] has a yeast fitness of 1.03.
With GUUCCGUUGGCGUAAUGGUAACGCGUCUUCCGCCUAAGGAGAUCACUGCGGGCUCGAGUCCCGUACGGAACG [C29U U32G A43U G44C U53C] the yeast fitness was no more than 0.5.
GUUCCGUUGGCGUAAUGGUAACGCGUCUCACUCUUAAGGAGAAGACUGCGGGUUCGAGUCCCCUACGGAACG [C30A C34U G63C] showed a yeast fitness of 0.698.
In the case of GUUCCGUUGGCGUAAUGGUAACGCGUCUUCCUCCUAAGGAGAAGACUGCGGGUUCGACUCCCGUACGAAACG [C29U G58C G68A], the yeast fitness is reported as no more than 0.5.
With GUUCCGUUGGCGUAAUGGUAACGCGUCUCACUCCUAAGGAGACGACUGCGGGUUCGAGUCCCGUACGGAACG [C30A A43C] the yeast fitness was 0.884.
GUUCCGUUGGCGUAAUGGUAACGCGUCUUCCUCCCAAGGAGUAGACUGCGGGUUCGAGUCUCGUAAGGAACG [C29U U35C A42U C61U C66A] showed a yeast fitness of no more than 0.5.
GUUCCGUUGGCGUAAUGGUAACGCGUCUUCCACCUAAGGAGAAGACUGCGGGUUCGAGUCCCGUACGGUACG [C29U U32A A69U] gave a yeast fitness of 0.6.
GUUCCGUUGGCGUAAUGGUAACGCGUCUUCCUCCUAAGGAGAAGACUACGGGUUCCAGUCUCGUACGGAACG [C29U G48A G56C C61U] showed a yeast fitness of no more than 0.5.
With GUUCCGUUGGCGUAAUGGUAACGCGUCUUCCGCCUAAGGAGAUCACUGCGGGUUCGAGUCUCGUACGGAACG [C29U U32G A43U G44C C61U] the yeast fitness was 0.509.
GUUCCGUUGGCGUAAUGGUAACGCGUCUUCCUCCUAAGGAGAAGACUGCGGGAUCGAGUCUCGUACGGAACG [C29U U53A C61U] gave a yeast fitness of 0.685.
Variant GUUCCGUUGGCGUAAUGGUAACGCGUCUUCCUCCUAAGGAGAAGACUGCGGGUUCGAGUCCCCUACGGAACG [C29U G63C] has a yeast fitness of 0.728.
Variant GUUCCGUUGGCGUAAUGGUAACGCGUCUCACUCCUAAGGAGAAGACUGCGGGUUCGAGUCCCGUACGGAACG [C30A] has a yeast fitness of 0.998.
With GUUCCGUUGGCGUAAUGGUAACGCGUCUCACUACUAAGGAGAAGACUGCGGGUUCGAGUCCCGUACGGAACG [C30A C33A] the yeast fitness was 0.652.
Variant GUUCCGUUGGCGUAAUGGUAACGCGUCUCAUUCCUGAGGAGAAGACUGCGGGUUCGAGUCCCGUACGGAACG [C30A C31U A36G] has a yeast fitness of 0.587.
For GUUCCGUUGGCGUAAUGGUAACGCGUCUUCCUCCCAAGGAGAAGACUGCGGGUUCGAGUCCCGUACGGAACG [C29U U35C], the yeast fitness was 0.95.
With GUUCCGUUGGCGUAAUGGUAACGCGUCUUCCUCCUAAGGAGAAGACUCCGGGUUCGAGUCCCGUUCGGAACG [C29U G48C A65U] the yeast fitness was no more than 0.5.
GUUCCGUUGGCGUAAUGGUAACGCGUCUCACUCCUAAGGAGAAGAGUGCGGGUUCGAGUCCCGUACGGAACG [C30A C46G] gave a yeast fitness of 0.991.
With GUUCCGUUGGCGUAAUGGUAACGCGUCUUCCCCCUAAGGAGAAGACUGCGGGUUCGAGUCCCGUACGGAACG [C29U U32C] the yeast fitness was 0.981.
GUUCCGUUGGCGUAAUGGUAACGCGUCUCACUCCUAAGGAGAAGAUUGCGGAUUUGAGUCCCGUACGGAACG [C30A C46U G52A C55U] showed a yeast fitness of no more than 0.5.
Variant GUUCCGUUGGCGUAAUGGUAACGCGUCUUCCUCCUAAGGAGAAGACUGCGGGUUCGAGUCCCGUACGACACG [C29U G68A A69C] has a yeast fitness of no more than 0.5.
GUUCCGUUGGCGUAAUGGUAACGCGUCUCAAUCCUAAGGAGAAGACUGCGGGUUCGAGUUCGGUACGGAACG [C30A C31A C60U C62G] showed a yeast fitness of no more than 0.5.
With GUUCCGUUGGCGUAAUGGUAACGCGUCUUCCUCCCAAGGAGAAGACUGCGGGUUCGAGUCCUGUACGGAUCG [C29U U35C C62U A70U] the yeast fitness was no more than 0.5.
Variant GUUCCGUUGGCGUAAUGGUAACGCGUCUUCCUCCUAAGGAGAAGACUGCGGGUUCGACUCCCGUGCGGAACG [C29U G58C A65G] has a yeast fitness of 0.61.
For GUUCCGUUGGCGUAAUGGUAACGCGUCUUCCUCCUAAGGAGAAGACUGCGGGCUGGAGUCCAGUACGGAACG [C29U U53C C55G C62A], the yeast fitness was no more than 0.5.
Variant GUUCCGUUGGCGUAAUGGUAACGCGUCUUCCUCCUAAGGAGAAGACUGCGAGUUCGAGUCCCGUACGGAACG [C29U G51A] has a yeast fitness of 0.883.
Variant GUUCCGUUGGCGUAAUGGUAACGCGUCUCACUCCUAAGGAGAUGACUGCGGGUUCGAGUCCCGUAUGGAACG [C30A A43U C66U] has a yeast fitness of 0.75.
With GUUCCGUUGGCGUAAUGGUAACGCGUCUUCCUCCAAACGAGAAGUCUGCGGGUUCGAGCCCCGUACGGAACG [C29U U35A G38C A45U U59C] the yeast fitness was no more than 0.5.
Variant GUUCCGUUGGCGUAAUGGUAACGCGUCUCACUCGUAAGGAGAAGACUGCGGGUUCGAGUCCCGUACGGAACG [C30A C34G] has a yeast fitness of 0.682.
For GUUCCGUUGGCGUAAUGGUAACGCGUCUCACUCCUACGGAAAUCACUGCGGGUUCGAGUCCCGUACGGAGCG [C30A A37C G41A A43U G44C A70G], the yeast fitness was no more than 0.5.
With GUUCCGUUGGCGUAAUGGUAACGCGUCUUCCUCCUAAGGAGAAGACAGCGGGUUCGAGUCCCGUACGGUACG [C29U U47A A69U] the yeast fitness was 0.679.
For GUUCCGUUGGCGUAAUGGUAACGCGUCUCACUCCUAUGGUGAAGACUGUGGGUUCGAGUCCCGUACGGAACG [C30A A37U A40U C49U], the yeast fitness was no more than 0.5.
